CSC inhib – blocks cancer stem cells | cancer stem cell-like cells viability, luminescence | inhibition, % at 7.5 µM | 300,000 tested, 1.1% active | AID 2717; in the data active means inhibition above about 75%; tested in HMLE shEcad cells
HIF act – HIF pathway transcriptional activation. 300,000 tested, 0.32% active. activation, % at 7.5 µM (by protocol). U2OS HRE-luciferase reporter, luminescence; normalized: DMSO 0%, desferrioxamine 100%. AID 1910;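 active means mean activation of at least 10% of the iron chelator positive control signal, with at least half of replicates also reaching 10%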
Beta apoptosis – blocks beta cell apoptosis; AID 435005; 300,000 tested, 0.8% active; protection from apoptosis, % (test concentration not listed); INS-1E cytokine-induced death, ATP luminescence, 48 h; percent of positive-control rescue, neutral wells zero;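 active means Every replicate reaches about 75%, or at least half do and their mean reaches it too, limit read from the data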;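 further: higher means more ATP so stronger rescue from cytokine killing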
Calb FLC – C. albicans growth modulation with fluconazole | C. albicans CaCi-2 (fluconazole-resistant clinical isolate) + fluconazole, Alamar Blue growth, 48 h | growth inhibition, % (no concentration beside the values) | 300,000 tested, 0.57% active | AID 1979;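 active means growth inhibition above about 58% in most replicates, limit read from the data, passing the limit was not always enough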;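 further: all wells also contain fluconazole at 8 µg/ml as a sub-toxic cotreatment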
T cruzi inh – T. cruzi replication inhibition. T. cruzi beta-gal in NIH3T3, luminescence, 90 h. inhibition, % (test concentration not listed). 300,000 tested, 1.4% active. AID 1885;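 active means mean inhibition across valid replicates above about 55%, limit read from the data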;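 further: signal also drops with host cell toxicity which is not excluded here; higher percent means less beta-gal luminescence so fewer parasites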
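Material: NIH/3T3 host cells with β-galactosidase reporter T. cruzi; Input: 5,000 host fibroblasts per well; Medium: DMEM, 2% fetal bovine serum; Compound: 50 nL DMSO compound solution per well; Schedule: 3 h host attachment, then at least 90 h co-culture; Detection: luminescent β-galactosidase signal after 60 min lysis.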
PolyA inh – blocks polyadenylation in yeast reporter cells; S. cerevisiae SKY197-pL101 polyadenylation reporter, beta-gal luminescence; efflux-impaired pdr1/pdr3 knockout yeast; score 100 = 6 SD above DMSO; activity score, % at 12 µM; 300,000 tested, 0.02% active;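 active means lowest replicate activity score at least 50, where 100 means six control SD above control mean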;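 further: yeast exposed to compound for 9 h at 30 °C; higher score means more reporter readthrough which indicates perturbed polyadenylation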
A number is an active result; . = inactive; ? = inconclusive; / = no result shown. Sampled rows, rich in hits. Any-hit rate of the full collection: about 3.1%.

SMILES	CSC inhib	HIF act	Beta apoptosis	Calb FLC	T cruzi inh	PolyA inh
COc1cc(CNCCc2ccccc2)cc(Br)c1OCC(=O)Nc1ccccc1C	/	.	.	.	.	.
COc1ccc(COCC(O)CN2CCC(CN3C(=O)c4cccc5cccc(c45)C3=O)CC2)cc1OC (stereo unspecified)	.	.	.	.	.	.
O=C(CSc1nnc(-c2ccccc2Cl)o1)N1CCOCC1	.	14	.	.	.	.
N#Cc1ccccc1Cn1cc(/C=N/Nc2ccc([N+](=O)[O-])cn2)c2ccccc21	.	.	.	.	64.4	.
CCOC(=O)N1CCC(NC(=O)C2CCCN(Cc3nc(-c4cccc(Cl)c4)oc3C)C2)CC1 (stereo unspecified)	.	.	77.5	.	.	.
O=C(/C=C/c1ccccc1[N+](=O)[O-])c1ccccc1Br	84.3	.	.	.	.	.
COc1cc(SC)ccc1C(=O)OCC(=O)NC1CC1	/	.	/	98	.	.
C#CCOCCOCCOCCNc1nc(N2CCN(C(=O)CCCCCCCCCCNC(=O)[C@H](CCCCN)n3cc(C)nn3)CC2)nc(N2CCN(C(=O)CCCCCCCCCCNC(=O)[C@@H]([C@H](C)CC)n3cc(CCCCCN)nn3)CC2)n1	168	/	94	/	/	/
Cc1ccccc1-c1ccc(CN2CCN(C)C(CCO)C2)cc1 (stereo unspecified)	?	.	.	.	58	.
CCc1ccc(C)c(OC(=O)c2cncc(Br)c2)c1	.	.	.	.	.	.
COC(=O)Nc1ccc(S(=O)(=O)N(C)C)cc1	.	29.4	.	.	.	.
COc1cc2c(cc1OC)C1=NC(=O)CN1C(SCc1ccccc1)=N2	.	/	.	/	/	/
C[C@@H]1CC=C[C@H]2[C@H]1C(=O)N(Cc1ccccc1)[C@H]2c1ccc2ccccc2c1Br	/	.	/	.	.	.
Clc1ccc2nc(COc3ccccc3)[nH]c2c1	.	.	.	.	.	.
COc1cc(C(C)=O)ccc1OCC(=O)Nc1ccc(C)c(S(=O)(=O)N2CCCCCC2)c1	.	/	.	/	/	/
COC(=O)c1ccc(CN(c2ccc(C(=O)O)c(O)c2)S(=O)(=O)c2ccc(Cl)c([N+](=O)[O-])c2)cc1	92	.	.	.	.	.
COc1ccccc1-c1coc2c(CN3CCC(C)CC3)c(O)ccc2c1=O	.	.	.	.	.	.
Cc1noc(C)c1C(=O)N1CCC(C(=O)c2ccc(F)cc2F)CC1	.	.	.	.	.	.
CCOC(=O)N1CCN(C(=O)c2ccc(Cn3c(=S)[nH]c4cc(OCC)c(OCC)cc4c3=O)cc2)CC1	.	18.3	.	.	.	.
COc1ccc(/C=N/Nc2cc(C)nc(-n3nc(C)cc3C)n2)c(OC)c1	.	.	82.4	.	.	.
Cc1ccccc1Nc1c(-c2ccccn2)nc2ccccn12	.	12.8	.	.	.	.
CC(=O)NC(c1ccc(C(C)C)cc1)c1c(O)ccc2ccccc12 (stereo unspecified)	.	.	.	.	.	.
CCOC(=O)c1ccc([N+](=O)[O-])c(CS(=O)(=O)c2ccc(Cl)cc2)c1	.	.	.	.	.	.
CN(Cc1cccs1)C(=O)CSc1nc(N)cc(N)n1	.	39.5	.	.	.	.
CCC(CO)Oc1cc(NC(=O)c2ccccc2Cl)c2ncn(C(C)C)c2c1 (stereo unspecified)	.	/	.	/	/	/
[O-][n+]1c2ccccc2c2n1CCN1CCOC21c1ccc(Cl)cc1 (stereo unspecified)	.	/	.	/	/	/
CCC1CCCCN1Cc1c(O)ccc2c(=O)c(-c3ccccc3OC)coc12 (stereo unspecified)	.	45.5	.	.	.	.
Cc1nc2sc(C(c3cccc(F)c3)N3CCCC(C)C3)c(O)n2n1 (stereo unspecified)	.	.	.	85	.	.
COCCNCc1ccccc1[N+](=O)[O-]	.	/	.	/	/	/
O=C(c1cc2sccc2n1Cc1ccccc1)N1CCN(c2nc3ccccc3s2)CC1	.	.	99.5	.	.	.

Compound activity as filed in PubChem BioAssay.
